Eleven compounds from ChEMBL document CHEMBL4673243, “Discovery of 9-Cyclopropylethynyl-2-((S)-1-[1,4]dioxan-2-ylmethoxy)-6,7-dihydropyrimido[6,1-a]isoquinolin-4-one (GLPG1205), a Unique GPR84 Negative Allosteric Modulator Undergoing Evaluation in a Phase II Clinical Trial” (J Med Chem, 2020) can be followed below.

One data set is described as follows: physchem. The note with it: aqueous solution with 2% DMSO, pH 7.4.
Data set [1] concerns the target 3',5'-cyclic-AMP phosphodiesterase 4A (Homo sapiens, UniProt P27815). Put plainly: Inhibition of recombinant human PDE4A overexpressed in HEK293 cells assessed as reduction in cAMP hydrolysis by HTRF based immunoassay. It is filed as cell-based. The note with it: read-out: IC50. In short, it runs like this:
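Human PDE4A from lysate of HEK293 cells overexpressing the enzyme hydrolyses cAMP; remaining cAMP measured by HTRF competitive immunoassay (d2-labelled cAMP vs cryptate anti-cAMP antibody), signal inversely proportional to cAMP; IC50 determined.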

A short description of data set [2]: in vitro. The conditions noted are these: mouse, liver microsomes. (Liver microsomes are a subcellular fraction often used to study metabolism.)
The nature of data set [3]: in vitro. The conditions noted are these: rat, liver microsomes.
Data set [4] can be described thus: Plasma protein binding in mouse at 5 uM measured after 4 hrs by LC-MS/MS analysis.
Data set [5] in a line: in vitro. The conditions noted are these: mouse, cryopreserved hepatocytes.
Data set [6] is described as follows: in vitro. The conditions noted are these: human, cryopreserved hepatocytes.
Data set [7] in a line: Plasma protein binding in human at 5 uM measured after 4 hrs by LC-MS/MS analysis.
Data set [8] in a line: Plasma protein binding in rat at 5 uM measured after 4 hrs by LC-MS/MS analysis.
Data set [9] can be described thus: in vitro. The conditions noted are these: human, liver microsomes.
The target in a further data set is CYP2C9 (Homo sapiens, UniProt P11712). Description: Inhibition of CYP2C9 in human liver microsomes at 10 uM using probe substrate and in presence of co-factor measured after 20 mins by LC-MS/MS analysis relative to control. The class given is ADME.
Data set [10] has as its target T1, CYP3A4 (Homo sapiens, UniProt P08684). Put plainly: Inhibition of CYP3A4 in human liver microsomes at 10 uM using midazolam as probe substrate and in presence of co-factor measured after 20 mins by LC-MS/MS analysis relative to control. The class given is ADME.
The target of another data set is T2, CYP1A2 (Homo sapiens, UniProt P05177).
T2 sequence (P05177 whole entry): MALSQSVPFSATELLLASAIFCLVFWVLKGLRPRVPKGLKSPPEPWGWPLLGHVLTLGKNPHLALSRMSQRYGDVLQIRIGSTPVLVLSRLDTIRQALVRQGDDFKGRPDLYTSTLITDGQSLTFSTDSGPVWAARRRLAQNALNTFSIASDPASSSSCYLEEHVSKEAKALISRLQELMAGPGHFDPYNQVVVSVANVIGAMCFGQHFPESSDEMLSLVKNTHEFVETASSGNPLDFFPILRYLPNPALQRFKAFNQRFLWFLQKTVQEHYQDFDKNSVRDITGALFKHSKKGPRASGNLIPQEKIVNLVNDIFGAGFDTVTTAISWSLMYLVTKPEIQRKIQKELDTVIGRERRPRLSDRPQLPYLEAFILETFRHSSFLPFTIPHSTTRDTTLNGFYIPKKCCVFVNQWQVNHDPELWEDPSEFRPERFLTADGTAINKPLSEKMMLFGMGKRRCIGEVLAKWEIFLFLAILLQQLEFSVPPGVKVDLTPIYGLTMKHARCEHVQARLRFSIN
Description: Inhibition of CYP1A2 in human liver microsomes at 10 uM using probe substrate and in presence of co-factor measured after 20 mins by LC-MS/MS analysis relative to control. The class given is ADME.

In a further data set the target is CYP2D6 (Homo sapiens, UniProt P10635). Description: Inhibition of CYP2D6 in human liver microsomes at 10 uM using probe substrate and in presence of co-factor measured after 20 mins by LC-MS/MS analysis relative to control. It is filed as ADME.
A further data set deals with CYP2C19 (Homo sapiens, UniProt P33261). Description: Inhibition of CYP2C19 in human liver microsomes at 10 uM using probe substrate and in presence of co-factor measured after 20 mins by LC-MS/MS analysis relative to control. The class given is ADME.
Data set [11] deals with T1, CYP3A4. Put plainly: Inhibition of CYP3A4 in human liver microsomes at 10 uM using testosterone as probe substrate and in presence of co-factor measured after 20 mins by LC-MS/MS analysis relative to control. The class given is ADME.
Data set [12] in a line: in vitro. The note with it: dog, liver microsomes.
Data set [13] can be described thus: in vitro. The note with it: rhesus monkey, liver microsomes.
A short description of a further data set: in vivo. The note with it: male, Sprague-Dawley, rat, po, 5 mg/kg.

Molecules are shown by their SMILES. Values after ≈ are worked out from the molar mass of the structure shown.

Chain of 3',5'-cyclic-AMP phosphodiesterase 4A (P27815 whole entry): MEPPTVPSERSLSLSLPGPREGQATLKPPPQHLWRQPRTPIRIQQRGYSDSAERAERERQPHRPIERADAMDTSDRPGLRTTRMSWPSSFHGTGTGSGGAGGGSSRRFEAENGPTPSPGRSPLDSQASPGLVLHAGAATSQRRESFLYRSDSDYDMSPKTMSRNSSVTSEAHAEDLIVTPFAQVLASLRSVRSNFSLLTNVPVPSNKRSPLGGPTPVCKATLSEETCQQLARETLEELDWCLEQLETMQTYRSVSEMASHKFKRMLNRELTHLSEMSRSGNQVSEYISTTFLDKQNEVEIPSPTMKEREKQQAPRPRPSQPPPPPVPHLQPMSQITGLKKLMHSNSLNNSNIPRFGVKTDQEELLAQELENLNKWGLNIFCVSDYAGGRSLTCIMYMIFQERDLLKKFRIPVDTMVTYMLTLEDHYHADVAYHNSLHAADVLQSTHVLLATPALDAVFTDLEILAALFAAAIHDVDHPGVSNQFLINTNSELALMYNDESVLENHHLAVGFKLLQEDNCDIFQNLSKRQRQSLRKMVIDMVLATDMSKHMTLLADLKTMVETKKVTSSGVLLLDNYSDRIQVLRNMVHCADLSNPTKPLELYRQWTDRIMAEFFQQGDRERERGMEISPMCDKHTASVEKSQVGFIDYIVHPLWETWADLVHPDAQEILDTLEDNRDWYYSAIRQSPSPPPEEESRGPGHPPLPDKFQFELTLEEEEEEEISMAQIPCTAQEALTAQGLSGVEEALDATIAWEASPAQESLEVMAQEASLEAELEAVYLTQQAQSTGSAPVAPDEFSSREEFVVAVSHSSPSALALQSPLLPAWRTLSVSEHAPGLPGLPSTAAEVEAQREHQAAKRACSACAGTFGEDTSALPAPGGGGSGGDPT
T1 sequence (P08684 whole entry): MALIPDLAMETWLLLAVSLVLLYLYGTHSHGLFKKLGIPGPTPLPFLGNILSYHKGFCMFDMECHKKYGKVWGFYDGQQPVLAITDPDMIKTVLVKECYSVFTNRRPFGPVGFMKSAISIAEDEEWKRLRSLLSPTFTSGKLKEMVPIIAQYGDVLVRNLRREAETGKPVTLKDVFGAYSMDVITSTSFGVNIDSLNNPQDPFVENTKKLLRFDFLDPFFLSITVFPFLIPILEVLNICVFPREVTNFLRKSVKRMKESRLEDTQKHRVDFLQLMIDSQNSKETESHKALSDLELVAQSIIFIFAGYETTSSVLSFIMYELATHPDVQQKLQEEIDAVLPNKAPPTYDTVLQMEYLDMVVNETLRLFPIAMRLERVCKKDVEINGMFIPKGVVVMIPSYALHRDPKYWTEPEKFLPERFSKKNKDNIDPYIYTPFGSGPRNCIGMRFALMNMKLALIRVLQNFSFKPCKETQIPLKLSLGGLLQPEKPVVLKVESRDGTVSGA
Chain of CYP2C9 (P11712 whole entry): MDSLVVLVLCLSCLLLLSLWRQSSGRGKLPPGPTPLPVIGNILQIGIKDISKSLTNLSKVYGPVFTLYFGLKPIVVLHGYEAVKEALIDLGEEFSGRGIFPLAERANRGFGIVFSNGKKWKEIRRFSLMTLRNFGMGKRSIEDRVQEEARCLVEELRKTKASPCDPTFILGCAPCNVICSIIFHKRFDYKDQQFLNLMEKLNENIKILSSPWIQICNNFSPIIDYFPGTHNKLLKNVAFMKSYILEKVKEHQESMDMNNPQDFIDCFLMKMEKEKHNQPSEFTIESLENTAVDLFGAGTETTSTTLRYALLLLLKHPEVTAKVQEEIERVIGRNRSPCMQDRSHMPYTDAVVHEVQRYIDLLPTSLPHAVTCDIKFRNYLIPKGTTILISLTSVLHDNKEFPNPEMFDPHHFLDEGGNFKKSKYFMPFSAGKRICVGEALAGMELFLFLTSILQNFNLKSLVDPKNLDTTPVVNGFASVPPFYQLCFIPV
Chain of CYP2C19 (P33261 whole entry): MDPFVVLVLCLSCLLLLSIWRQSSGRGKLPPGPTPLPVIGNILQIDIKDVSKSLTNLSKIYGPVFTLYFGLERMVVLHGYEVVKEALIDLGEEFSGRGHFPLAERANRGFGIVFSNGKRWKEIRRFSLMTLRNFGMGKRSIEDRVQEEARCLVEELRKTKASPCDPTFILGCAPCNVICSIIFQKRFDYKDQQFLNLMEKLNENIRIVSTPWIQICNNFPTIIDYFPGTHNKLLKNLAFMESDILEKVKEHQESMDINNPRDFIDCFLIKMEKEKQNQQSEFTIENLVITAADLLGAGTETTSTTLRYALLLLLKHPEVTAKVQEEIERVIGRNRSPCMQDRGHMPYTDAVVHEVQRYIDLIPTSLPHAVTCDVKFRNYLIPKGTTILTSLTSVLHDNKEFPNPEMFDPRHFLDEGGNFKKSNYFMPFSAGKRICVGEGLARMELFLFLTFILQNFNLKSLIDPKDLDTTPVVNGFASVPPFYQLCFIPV
Chain of CYP2D6 (P10635 whole entry): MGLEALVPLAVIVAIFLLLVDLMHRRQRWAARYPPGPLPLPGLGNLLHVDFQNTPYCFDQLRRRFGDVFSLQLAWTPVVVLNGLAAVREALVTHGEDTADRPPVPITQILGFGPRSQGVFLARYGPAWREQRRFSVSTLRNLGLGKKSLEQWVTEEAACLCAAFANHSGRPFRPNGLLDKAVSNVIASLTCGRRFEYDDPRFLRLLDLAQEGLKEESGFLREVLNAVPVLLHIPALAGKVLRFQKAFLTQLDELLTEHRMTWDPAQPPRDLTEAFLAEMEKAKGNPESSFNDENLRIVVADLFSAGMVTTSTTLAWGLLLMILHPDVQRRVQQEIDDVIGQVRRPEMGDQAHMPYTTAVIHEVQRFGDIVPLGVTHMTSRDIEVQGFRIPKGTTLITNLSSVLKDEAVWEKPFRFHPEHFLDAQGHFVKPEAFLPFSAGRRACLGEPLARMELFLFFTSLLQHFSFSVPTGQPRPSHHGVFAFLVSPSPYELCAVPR

As a reminder, the solubility is how much of the substance goes into solution per volume. High values mean a readily soluble substance, low ones a poorly soluble substance. As usually defined, the IC50 is the midpoint of a concentration-inhibition curve. A word on the CLint scaled: it is the capacity of the preparation to metabolise the compound, expressed as a volume cleared per time. High values mean faster metabolism, low ones greater metabolic stability. Turning to `COc1cc2c(cc1OC)-c1cc(OCC3CCCO3)nc(=O)n1CC2` (stereo unspecified), in “physchem”, the concentration in solution (solubility) came to 72 µg/mL (≈ 201 µM). Besides, the IC50 in data set [1] was 2.17 µM. The intrinsic clearance (CLint scaled) at 0.5 h, 1 µM in the data set “in vitro [2]” is 175 mL/min/kg.

The fraction unbound is free concentration divided by total concentration. The low end stands for extensive binding, the high end for weak binding. For the compound `COc1ccc2c(c1)CCn1c-2cc(OCC2COCCO2)nc1=O` (stereo unspecified), the CLint scaled at 0.5 h, 1 µM was less than 23.3 mL/min/kg in the data set “in vitro [3]”, 173 mL/min/kg in “in vitro [2]” and less than 15 mL/min/kg in the data set “in vitro [9]”. The fraction unbound at 4 h, 5 µM in data set [4] was 0.389; in data set [7], 0.223; in data set [8], 0.285. Also, the CLint scaled at 1 µM in “in vitro [5]” was 262 mL/min/kg; in “in vitro [6]”, less than 11.7 mL/min/kg.

Take `O=c1nc(OCC2COCCO2)cc2n1CCc1cc(CCc3ccccn3)ccc1-2` (stereo unspecified): the CLint scaled at 0.5 h, 1 µM is 517 mL/min/kg in the data set “in vitro [2]” and 25 mL/min/kg in “in vitro [9]”.

Take `COc1ccc2c(c1)CCn1c-2cc(OCc2ccccc2F)nc1=O`: the IC50 in data set [1] is more than 10 µM. In addition, the intrinsic clearance (CLint scaled) at 0.5 h, 1 µM in the data set “in vitro [2]” is 1490 mL/min/kg.

For `COc1ccc2c(c1)CCn1c-2cc(OCc2ncccc2F)nc1=O`, the half-maximal inhibitory concentration (IC50) in data set [1] is more than 10 µM. For the same compound, in the data set “in vitro [2]”, the CLint scaled at 0.5 h, 1 µM is 487 mL/min/kg.

In general, inhibition refers to the change of the read-out against control, counted positive when it falls. For the compound `COc1cc2c(cc1OC)-c1cc(NCc3ccccc3)nc(=O)n1CC2`, the inhibition at 20 min, 10 µM on CYP2C9, at CYP3A4 [10], on CYP1A2, at CYP2D6, at CYP2C19 and on CYP3A4 [11] was less than 33% throughout. In data set [1], the IC50 stood at 0.553 µM.

A word on the AUC(0-inf): it is total exposure, with the tail of the curve extrapolated. The low end stands for low exposure, the high end for high exposure. As to `N#Cc1ccccc1-c1ccc2c(c1)CCn1c-2cc(OCC2COCCO2)nc1=O` (stereo unspecified), the CLint scaled at 0.5 h, 1 µM was 167 mL/min/kg in “in vitro [12]”; 105 mL/min/kg in the data set “in vitro [3]”; 193 mL/min/kg in the data set “in vitro [13]”; 151 mL/min/kg in the data set “in vitro [2]”; 86.7 mL/min/kg in the data set “in vitro [9]”. In the data set “in vivo”, the AUC(0-inf) at 24 h was determined as 2640 ng·h/mL.

Regarding `CN(CC#Cc1ccc2c(c1)CCn1c-2cc(OCC2COCCO2)nc1=O)Cc1ccccc1` (stereo unspecified), the CLint scaled at 0.5 h, 1 µM in “in vitro [2]” is 433 mL/min/kg; in the data set “in vitro [9]” it was 88.3 mL/min/kg.

Regarding `CC(C)CC(O)C#Cc1ccc2c(c1)CCn1c-2cc(OCC2COCCO2)nc1=O` (stereo unspecified), the intrinsic metabolic clearance (CLint scaled) at 0.5 h, 1 µM in the data set “in vitro [3]” is 255 mL/min/kg; in “in vitro [2]”, 437 mL/min/kg.

Turning to `COc1ccc2c(c1)CCn1c-2cc(OCCOc2ccccc2)nc1=O`, the IC50 in data set [1] was more than 10 µM.

For the compound `CCCCCCOc1cc2n(c(=O)n1)CCc1cc(OC)c(OC)cc1-2`, in “physchem”, the solubility turned out to be 3 µg/mL (≈ 8.37 µM).
